Test results published in ChEMBL document CHEMBL4007393 (J Med Chem, 2017).
Converted amounts (≈) assume the structure as drawn.

Assays:
[1] = Kinetic solubility of the compound in water after 30 mins by nephelometric analysis; type: physicochemical; details: read-out: Kinetic_solubility
How it was run: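 DMSO stock diluted into water to 1% final DMSO and left at ambient temperature for 30 min. Solubility range read by nephelometry.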

[2] = Plasma concentration in FVB mouse at 30 mg/kg, administered through oral gavage as single dose measured after 48 hrs post dose by LC-MS analysis; type: ADME, organism-based
How it was run: (§1)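 Non-infected mice given one oral gavage dose of 30 mg/kg as an aqueous suspension. Terminal cardiac blood taken under isoflurane, centrifuged at 4 °C, plasma stored at -20 °C. Plasma proteins precipitated with acetonitrile (2:1 or 3:1), supernatant run by LC/MS with diazepam internal standard against a blank mouse plasma calibration curve. PK parameters calculated noncompartmentally.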

[3] = AUC (0 to infinity) in FVB mouse at 30 mg/kg, administered through oral gavage as single dose by LC-MS analysis; type: ADME, organism-based; parameters: dose 30 mg/kg, time infinity, route oral; details: in vivo; how it was run: as §1
[4] = Cmax in FVB mouse at 30 mg/kg, administered through oral gavage as single dose by LC-MS analysis; type: ADME, organism-based; parameters: dose 30 mg/kg, route oral; details: in vivo; how it was run: as §1
Rattus norvegicus = experiment: Drug accumulation in rat at 100 to 300 mg/kg, po administered every third day for 5 doses measured after 2 weeks relative to control; type: ADME, organism-based; details: in vivo, 336 h
How it was run: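 Male rats were given oral gavage doses of 100 or 300 mg/kg every third day for five doses, alongside a vehicle group. The vehicle was the same formulation used for the mouse efficacy studies. Plasma concentrations were followed over the dosing period to assess accumulation, together with general condition, body weight, biochemistry and histopathology.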

[5] = Plasma concentration in rat at 300 mg/kg, po administered every third day for 5 doses measured after 2 weeks; type: ADME, organism-based
How it was run: (§2)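 Male rats dosed by oral gavage at 100 or 300 mg/kg every third day for 5 doses, in the same vehicle as the mouse efficacy and exposure studies; vehicle controls included. Endpoints: general condition, body weight, clinical biochemistry, histopathology, mortality and plasma concentrations.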

[6] = Plasma concentration in rat at 100 mg/kg, po administered every third day for 5 doses measured after 2 weeks; type: ADME, organism-based; how it was run: as §2

Row | Structure (SMILES) | solubility kinetic at 0.5 h [1] [µg/mL] | concentration at 48 h [2] [nM] | AUC(0-inf) [3] [µM·h] | Cmax [4] [nM] | fold change (FC) (Rattus norvegicus) | concentration at 336 h [5] [ng/mL] | concentration at 336 h [6] [ng/mL]
1 | c1cc([C@H]2CC[C@]3(CC2)OOC2(O3)C3CC4CC(C3)CC2C4)ccc1OCCN1CCC1 (stereo partly drawn) | > 100 |  |  |  |  |  | 
2 | NCCCCOc1ccc([C@H]2CC[C@]3(CC2)OOC2(O3)C3CC4CC(C3)CC2C4)cc1 (stereo partly drawn) | 50 to 100 (≈ 117 to 234 µM) | 23.4 | 11 | 370 |  |  | 
3 | CC(C)(N)CCOc1ccc([C@H]2CC[C@]3(CC2)OOC2(O3)C3CC4CC(C3)CC2C4)cc1 (stereo partly drawn) | 50 to 100 (≈ 113 to 226 µM) | 89.2 | 27.8 | 1050 | 1 to 4 |  | 
4 | O=C(c1ccc([C@H]2CC[C@]3(CC2)OOC2(O3)C3CC4CC(C3)CC2C4)cc1)N1CCNCC1 (stereo partly drawn) | > 100 |  |  |  |  |  | 
5 | c1cc([C@H]2CC[C@]3(CC2)OOC2(O3)C3CC4CC(C3)CC2C4)ccc1OCC1CCNCC1 (stereo partly drawn) | 12.5 to 25 (≈ 27.6 to 55.1 µM) | 17.9 | 8.9 | 465 |  |  | 
6 | c1cc([C@H]2CC[C@]3(CC2)OOC2(O3)C3CC4CC(C3)CC2C4)ccc1OCCN1CCCOCC1 (stereo partly drawn) | 3.1 to 6.3 (≈ 6.41 to 13 µM) | 13.2 | 16.8 | 2610 |  |  | 
7 | c1cc([C@H]2CC[C@]3(CC2)OOC2(O3)C3CC4CC(C3)CC2C4)ccc1OCCC1CCNCC1 (stereo partly drawn) | > 100 | 192 | 34.1 | 1190 |  |  | 
8 | c1cc([C@H]2CC[C@]3(CC2)OOC2(O3)C3CC4CC(C3)CC2C4)ccc1OCCN1CCNCC1 (stereo partly drawn) | > 100 | 23.9 | 16.8 | 752 |  |  | 
9 | [O-][S+]1CCN(CCCOc2ccc([C@H]3CC[C@]4(CC3)OOC3(O4)C4CC5CC(C4)CC3C5)cc2)CC1 (stereo partly drawn) | < 1.6 |  |  |  |  | 1000 to 2000 | 
10 | O[C@H]1CC[C@H](NCCCOc2ccc([C@H]3CC[C@]4(CC3)OOC3(O4)C4CC5CC(C4)CC3C5)cc2)CC1 (stereo partly drawn) | > 100 | 26.5 | 12.8 | 721 |  |  | 
11 | NCCOc1ccc([C@H]2CC[C@]3(CC2)OOC2(O3)C3CC4CC(C3)CC2C4)cc1 (stereo partly drawn) | > 100 | 4.73 | 3.42 | 287 | 1 to 4 |  | 
12 | NC1CCN(S(=O)(=O)c2ccc([C@H]3CC[C@]4(CC3)OOC3(O4)C4CC5CC(C4)CC3C5)cc2)CC1 (stereo partly drawn) | 12.5 to 25 (≈ 24.9 to 49.7 µM) |  |  |  |  |  | 
13 | CC(C)(O)CN1CCC(Oc2ccc([C@H]3CC[C@]4(CC3)OOC3(O4)C4CC5CC(C4)CC3C5)cc2)CC1 (stereo partly drawn) | 1.6 to 3.1 (≈ 3.13 to 6.06 µM) | 22.7 | 27.7 | 1810 |  | 1000 to 2000 | 
14 | CC(C)(O)CNCCCOc1ccc([C@H]2CC[C@]3(CC2)OOC2(O3)C3CC4CC(C3)CC2C4)cc1 (stereo partly drawn) | > 100 | 36 | 22.8 | 1210 |  | > 1900 | 
15 | FC1(F)C2CC3CC1CC(C2)C31OO[C@]2(CC[C@@H](c3ccc(OCCN4CCOCC4)cc3)CC2)O1 (stereo partly drawn) | 1.6 to 3.1 (≈ 3.16 to 6.13 µM) |  |  |  |  |  | 
16 | c1cc([C@H]2CC[C@]3(CC2)OOC2(O3)C3CC4CC(C3)CC2C4)ccc1OC1CCNCC1 (stereo partly drawn) | > 100 | 49.4 | 16.4 | 810 |  |  | 
17 | c1cc([C@H]2CC[C@]3(CC2)OOC2(O3)C3CC4CC(C3)CC2C4)ccc1CN1CCOCC1 (stereo partly drawn) | 1.6 to 3.1 (≈ 3.64 to 7.05 µM) |  |  |  |  |  | 
18 | c1cc([C@H]2CC[C@]3(CC2)OOC2(O3)C3CC4CC(C3)CC2C4)ccc1OCCCN1CCOCC1 (stereo partly drawn) | 1.6 to 3.1 (≈ 3.31 to 6.41 µM) |  |  |  |  |  | 
19 | CC1(C)CC(O)(COc2ccc([C@H]3CC[C@]4(CC3)OOC3(O4)C4CC5CC(C4)CC3C5)cc2)CC(C)(C)N1 (stereo partly drawn) | > 100 | 122 | 32.9 | 1000 |  |  | 
20 | c1ccc([C@H]2CC[C@]3(CC2)OOC2(O3)C3CC4CC(C3)CC2C4)c(OCCN2CCOCC2)c1 (stereo partly drawn) | 3.1 to 6.3 (≈ 6.6 to 13.4 µM) |  |  |  |  |  | 
21 | CC(C)(CN)Oc1ccc([C@H]2CC[C@]3(CC2)OOC2(O3)C3CC4CC(C3)CC2C4)cc1 (stereo partly drawn) | > 100 | 7.97 | 11.3 | 529 |  |  | 
22 | CS(=O)(=O)N1CCN(CCCOc2ccc([C@H]3CC[C@]4(CC3)OOC3(O4)C4CC5CC(C4)CC3C5)cc2)CC1 (stereo partly drawn) | < 1.6 |  |  |  |  |  | 
23 | c1cc([C@H]2CC[C@]3(CC2)OOC2(O3)C3CC4CC(C3)CC2C4)ccc1OCCOC1CCNCC1 (stereo partly drawn) | 50 to 100 (≈ 103 to 207 µM) | 97.6 | 19 | 633 |  |  | 
24 | c1cc([C@H]2CC[C@]3(CC2)OOC2(O3)C3CC4CC(C3)CC2C4)ccc1OCCN1CC2(COC2)C1 (stereo partly drawn) | 50 to 100 (≈ 104 to 208 µM) |  |  |  |  |  | 
25 | c1cc([C@H]2CC[C@]3(CC2)OOC2(O3)C3CC4CC(C3)CC2C4)ccc1OCCN1CCCCC1 (stereo partly drawn) | 6.3 to 12.5 (≈ 13.5 to 26.7 µM) |  |  |  |  |  | 
26 | N[C@H]1CC[C@@H](Oc2ccc([C@H]3CC[C@]4(CC3)OOC3(O4)C4CC5CC(C4)CC3C5)cc2)CC1 (stereo partly drawn) | 25 to 50 (≈ 55.1 to 110 µM) | 145 | 29.5 | 1170 | 1 to 4 |  | 
27 | NCCCOc1ccc([C@H]2CC[C@]3(CC2)OOC2(O3)C3CC4CC(C3)CC2C4)cc1 (stereo partly drawn) |  |  |  |  | 1 to 4 |  | 
28 | CC(C)(N)CNC(=O)C[C@H]1CC[C@]2(CC1)OOC1(O2)C2CC3CC(C2)CC1C3 (stereo partly drawn) | > 100 | < 1 | 2.61 | 776 |  |  | 
29 | c1cc([C@H]2CC[C@]3(CC2)OO[C@]2(O3)C3CC4CC(C3)CC2C4)ccc1OCCN1CCOCC1 [ARTEFENOMEL] | < 1.6 | 132 | 38.7 | 3800 |  | 6300 | 4600
